Sampled rows, rich in hits. Any-hit rate of the full collection: about 0.4%.
PDI turbidity – blocks human protein disulfide isomerase activity; inhibition, % at 10 µM; P07237; 350,000 tested, 0.052% active; PDI insulin aggregation turbidity, A650, 90 min;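 active means mean inhibition across replicates of 30% or more, whatever share of single replicates reach that level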
Target sequence (P07237 whole entry, looked up): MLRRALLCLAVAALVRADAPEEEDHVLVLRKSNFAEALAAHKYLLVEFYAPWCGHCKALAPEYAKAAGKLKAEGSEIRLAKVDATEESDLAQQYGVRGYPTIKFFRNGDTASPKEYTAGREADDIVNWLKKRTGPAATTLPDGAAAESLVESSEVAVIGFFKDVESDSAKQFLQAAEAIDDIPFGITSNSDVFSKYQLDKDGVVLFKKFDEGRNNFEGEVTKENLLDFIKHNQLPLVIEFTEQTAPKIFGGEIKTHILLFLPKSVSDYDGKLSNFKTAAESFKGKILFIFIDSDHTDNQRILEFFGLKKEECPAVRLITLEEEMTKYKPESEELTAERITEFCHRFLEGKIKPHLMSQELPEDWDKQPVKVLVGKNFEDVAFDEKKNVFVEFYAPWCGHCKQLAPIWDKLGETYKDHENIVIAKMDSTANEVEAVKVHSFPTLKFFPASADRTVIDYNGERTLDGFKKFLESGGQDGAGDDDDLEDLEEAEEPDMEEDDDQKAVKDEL
TbMetRS inhib – Trypanosoma brucei MetRS inhibition; purified T. brucei MetRS, ATP depletion, Kinase-Glo luminescence; inhibition, % at 11.9 µM; 360,000 tested, 0.4% active; AID 624268;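 active means inhibition above a per-plate cutoff of the control wells' mean inhibition plus 3 SD, cut at about 5.5% in these data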
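Material – parasite MetRS enzyme · Medium – HEPES-MgCl2-KCl buffer plus DTT, spermine, BSA, pyrophosphatase · Reagent – ATP, methionine and E. coli bulk tRNA substrates · Times – 15 min enzyme-compound preincubation, 2 h reaction, 10 min detection, 25 °C · Measured by – luminescence of leftover ATP · Evaluation – percent inhibition relative to median high and low control wells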
ERp5 block – inhibitors of human ERp5 | Q15084 | ERp5 insulin aggregation, absorbance 650 nm, 90 min | inhibition, % at 9.99 µM | 350,000 tested, 0.05% active | AID 651711;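 active means mean replicate inhibition above about 25%, with every replicate also reaching it, limit read from the data, passing the limit was not always enough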
TbMetRS confirm – Trypanosoma brucei MetRS inhibition confirmed. shares compounds with TbMetRS inhib. T. brucei MetRS enzyme, luminescence (ATP depletion). inhibition, % at 11.9 µM. 1,400 tested, 93% active. AID 624412; in the data active means inhibition above about 7%
Jurkat tox – counter-screen for T. brucei MetRS inhibitors: Jurkat cell cytotoxicity | 1,400 tested, 12% active | Jurkat cells viability, ATP luminescence | inhibition, % at 8.3 µM | shares compounds with TbMetRS inhib; in the data active means inhibition above about 15%
TbMetRS FP orth – orthogonal test for Trypanosoma brucei MetRS inhibitors. purified T. brucei MetRS, fluorescence polarization. 1,400 tested, 44% active. shares compounds with TbMetRS inhib. inhibition, % at 11.9 µM; in the data active means inhibition above about 17%
Each line names hits and unclear results; the compound was inactive in the other large screens (follow-up assays come after a bar, where shown).

C[C@@H]1CCCCO[C@@H](CN(C)C(=O)Nc2ccccc2)[C@H](C)CN([C@H](C)CO)C(=O)c2cc(NC(=O)C3CCCCC3)ccc2O1	none (no result: PDI turbidity, TbMetRS inhib)
COc1ccc2c3c([nH]c2c1)[C@H](CO)N(C(=O)c1ccc(F)cc1)CC31CN(C(=O)Nc2cccc(F)c2)C1	none (no result: PDI turbidity, TbMetRS inhib)
COc1cccc(S(=O)(=O)N[C@@H]2CC[C@H](CCn3cc(-c4ccccc4OC)nn3)O[C@@H]2CO)c1	none (no result: PDI turbidity, TbMetRS inhib)
COc1ccc(NC(=O)CC2C(=O)N(C)C(=S)N2CCc2ccccc2)cc1 (configuration not stated)	TbMetRS inhib 50 (no result: ERp5 block) | TbMetRS confirm 49 | Jurkat tox inactive | TbMetRS FP orth 25
COCC#Cc1ccc([C@@H]2[C@@H](CO)N3C(=O)CN(C(=O)C4CCCCC4)C[C@@H]23)cc1	none (no result: PDI turbidity, TbMetRS inhib)
C[C@@H]1CN([C@@H](C)CO)C(=O)c2cc(NS(=O)(=O)c3cn(C)cn3)ccc2O[C@@H]1CN(C)Cc1ccc2c(c1)OCO2	none (no result: PDI turbidity, TbMetRS inhib)
Cc1ccc(-c2ccc([C@H]3[C@H](CO)N4C(=O)CN(C(=O)c5ccncc5)C[C@@H]34)cc2)cc1	none (no result: PDI turbidity, TbMetRS inhib)
CC(C)NC(=O)Nc1ccc2c(c1)C(=O)N([C@@H](C)CO)C[C@@H](C)[C@@H](CN(C)C(=O)NC(C)C)O2	none (no result: PDI turbidity, TbMetRS inhib)
C#CCOCCOCCOCCNc1nc(N2CCN(C(=O)[C@H](Cc3cc4ccccc4[nH]3)n3cc(C(N)CC(C)C)nn3)CC2)nc(N2CCN(C(=O)[C@H](CCC(=O)O)n3cc(C(N)[C@H](C)CC)nn3)CC2)n1 (some centres not stated)	none (no result: ERp5 block)
CC(=O)N[C@@H]1CC[C@@H](CCNC(=O)C2CCCCC2)O[C@@H]1CO	none (no result: PDI turbidity, TbMetRS inhib)
O=C(Nc1cccc(Cl)c1)c1ccc(-n2cncn2)c([N+](=O)[O-])c1	TbMetRS inhib 42 (no result: ERp5 block) | TbMetRS confirm 66 | Jurkat tox inactive | TbMetRS FP orth 37
CO[C@H]1CN(C)C(=O)c2cc(NC(C)=O)ccc2OC[C@H](C)N(Cc2cncnc2)C[C@H]1C	none (no result: PDI turbidity, TbMetRS inhib)
Cc1ccc(SCc2nc3ccccc3n2CC(=O)Nc2ccccc2)cc1	none (no result: ERp5 block)
CC(C)NC(=O)N(C)C[C@H]1Oc2ncc(C#CCc3ccccc3)cc2C(=O)N([C@H](C)CO)C[C@@H]1C	none (no result: PDI turbidity, TbMetRS inhib)
O=C(CNc1cccc2ccccc12)N/N=C/c1ccc[nH]1	TbMetRS inhib 9.8 | TbMetRS confirm 65 | Jurkat tox 64 | TbMetRS FP orth 44
Cc1c(-c2ccc(Br)cc2)nc2ccccn12	TbMetRS inhib 12 | TbMetRS confirm 23 | Jurkat tox inactive | TbMetRS FP orth inactive
O=C(NCc1cccs1)c1ccccc1	none (no result: ERp5 block)
Cc1ccc(NC(=S)NNC(=O)C2CC2c2ccc(C)cc2)cc1 (configuration not stated)	none (no result: ERp5 block)
O=C(CNC(=O)c1ccc2c(c1)OCO2)N/N=C/c1cccc([N+](=O)[O-])c1	none
CN(CC(=O)Nc1ccc(Cl)cc1)C(=O)c1ccc(-n2cncn2)c([N+](=O)[O-])c1	TbMetRS inhib 70 | TbMetRS confirm 100 | Jurkat tox inactive | TbMetRS FP orth 85
CS(=O)(=O)N1[C@H](C(=O)NCCc2ccncc2)[C@@H](CO)[C@@H]2Cn3c(ccc(C4=CCCC4)c3=O)[C@@H]21	none (no result: PDI turbidity, TbMetRS inhib)
O=C(O)c1ccc(S(=O)(=O)/N=C2\C=C(Nc3ccccc3F)C(=O)c3ccccc32)cc1	TbMetRS inhib 9.2 | TbMetRS confirm 15 | Jurkat tox 91 | TbMetRS FP orth inactive
CCC(C)n1c(NC(=O)c2ccccc2)c(C#N)c2nc3ccccc3nc21 (configuration not stated)	none (no result: ERp5 block)
CC(C)CCNC(=O)CCCn1c(=O)[nH]c2ccc(Br)cc2c1=O	none (no result: ERp5 block)
CC1OC(OC2C(Oc3c(-c4ccc(O)cc4)oc4cc(O)cc(O)c4c3=O)OC(COC3O[C@@H](C)[C@H](O)[C@@H](O)C3O)C(O)C2O)C(O)C(O)C1O (some centres not stated)	none (no result: PDI turbidity)
O=C(c1ccncc1)N1C[C@@H]2[C@H](c3ccccc31)[C@H](CO)N2Cc1ccc(F)cc1	none (no result: PDI turbidity, TbMetRS inhib)
CC(NC(=O)c1cccc2c1Oc1ccccc1S2)C(=O)O (configuration not stated)	TbMetRS inhib 8.7 (no result: PDI turbidity, ERp5 block) | TbMetRS confirm 11 | Jurkat tox inactive | TbMetRS FP orth inactive
Cc1ccc(Nc2nnc(SCC(=O)Nc3ccc(S(=O)(=O)N4CCOCC4)cc3)s2)cc1	TbMetRS inhib 8.5 (no result: ERp5 block) | TbMetRS confirm 15 | Jurkat tox inactive | TbMetRS FP orth inactive
CO[C@H]1CN(C)C(=O)c2cc(NC(=O)C3CCCC3)ccc2OC[C@H](C)N(CC2CC2)C[C@@H]1C	none (no result: PDI turbidity, TbMetRS inhib)
O=C(NNC(=O)c1cc(-c2ccccc2)nc2ccccc12)Nc1cccc(Cl)c1	none (no result: ERp5 block)
Clc1ccc2nc(C3CCN(Cc4nnnn4C4CCCCC4)CC3)[nH]c2c1	TbMetRS inhib 69 (no result: ERp5 block) | TbMetRS confirm 81 | Jurkat tox inactive | TbMetRS FP orth 56
Clc1ccc2nc(COc3ccccc3)[nH]c2c1	TbMetRS inhib 12 | TbMetRS confirm 24 | Jurkat tox 51 | TbMetRS FP orth 21
O=C(COc1ccccc1Cl)NNC(=O)c1ccc(-n2cncn2)c([N+](=O)[O-])c1	TbMetRS inhib 13 | TbMetRS confirm 43 | Jurkat tox inactive | TbMetRS FP orth 21
Cc1ccc2nc(SCC(=O)Nc3cccc(S(N)(=O)=O)c3)[nH]c2c1	none
O=C(c1cc(=O)[nH]c2ccccc12)N1CC=C(c2ccccc2)CC1	none
C=CCc1cccc(/C=C/c2cc(=O)c3ccccc3[nH]2)c1O	TbMetRS inhib 6.4 | TbMetRS confirm 19 | Jurkat tox 15 | TbMetRS FP orth inactive
CCCCN1C[C@H](c2ccc(OC)cc2)[C@@H](CC(=O)Nc2ccc(OC)cc2)C1=O	none
COc1ccc(C(=O)NCC(=O)NCC(=O)OCc2ccc(Cl)cc2)cc1	none
CC(=O)N[C@@H]1C[C@@H]2O[C@@H](CO)CC[C@@H]2O[C@@H]1CCc1ccc(-c2ccc(F)cc2)cc1	none (no result: PDI turbidity, TbMetRS inhib)
O=C(C(=O)N1CC=C(c2ccccc2)CC1)c1c[nH]c2ccccc12	TbMetRS inhib 7.4 | TbMetRS confirm 17 | Jurkat tox inactive | TbMetRS FP orth inactive
O=C(NCCc1nc2ccccc2[nH]1)/C(=C/c1ccc2c(c1)OCO2)NC(=O)c1ccccc1	TbMetRS inhib 6.4 | TbMetRS confirm 9.6 | Jurkat tox inactive | TbMetRS FP orth inactive
Cc1ccc(Cl)cc1N1CCN(Cc2nnnn2C2CCCCC2)CC1	none (no result: ERp5 block)
CCC(=O)N1C[C@H](C)[C@@H](OC)CN(C)C(=O)c2cc(NS(C)(=O)=O)ccc2OC[C@H]1C	none (no result: PDI turbidity, TbMetRS inhib)
O=C(NCCc1ccccc1)C(=O)c1c[nH]c2ccccc12	none
COc1ccc2nc(SCC(=O)NCCc3ccccc3)[nH]c2c1	none
NS(=O)(=O)c1ccc(CCNC(=O)C(=O)c2c[nH]c3ccccc23)cc1	TbMetRS inhib 12 | TbMetRS confirm 26 | Jurkat tox inactive | TbMetRS FP orth inactive

Screening results from PubChem BioAssay.
